These results are taken from PubChem BioAssay AID463073 (The Scripps Research Institute Molecular Screening Center, 2010).

The whole screen tested about 2,000 compounds, of which about 10 (0.5%) were called active. The sample as a whole holds a higher share of actives than the screen did. Unmarked numbers belong to inactive results.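 Rule for the calls: active = inhibition above 30%; inactive = the rest.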

Chain of Protein-arginine deiminase type-4 (Homo sapiens) (Q9UM07 whole entry, looked up): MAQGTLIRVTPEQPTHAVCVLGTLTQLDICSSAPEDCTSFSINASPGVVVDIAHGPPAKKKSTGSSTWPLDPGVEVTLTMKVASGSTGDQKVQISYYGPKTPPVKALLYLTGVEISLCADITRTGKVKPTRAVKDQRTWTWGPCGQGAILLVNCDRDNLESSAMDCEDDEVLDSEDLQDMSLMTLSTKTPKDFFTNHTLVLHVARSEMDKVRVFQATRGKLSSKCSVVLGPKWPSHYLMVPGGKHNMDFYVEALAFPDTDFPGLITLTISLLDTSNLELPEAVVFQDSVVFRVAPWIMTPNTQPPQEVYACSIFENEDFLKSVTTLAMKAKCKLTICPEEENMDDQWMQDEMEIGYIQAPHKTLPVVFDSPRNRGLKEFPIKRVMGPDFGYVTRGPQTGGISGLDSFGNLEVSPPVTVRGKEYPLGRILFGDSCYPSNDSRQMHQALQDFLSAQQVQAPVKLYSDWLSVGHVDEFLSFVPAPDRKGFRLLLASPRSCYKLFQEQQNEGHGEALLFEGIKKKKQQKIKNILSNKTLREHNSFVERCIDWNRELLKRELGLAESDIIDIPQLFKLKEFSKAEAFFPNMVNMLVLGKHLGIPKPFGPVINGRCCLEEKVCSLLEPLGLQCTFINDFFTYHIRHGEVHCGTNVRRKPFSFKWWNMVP

For this test, the target named is Protein-arginine deiminase type-4 (Homo sapiens) (UniProt Q9UM07). The test is described as follows: human PAD4 inhibitors, primary screen, biochemical, fluorescence polarization (AID 463073).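 Note: 0% = PAD4 with DMSO and 100% = wells lacking PAD4.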 The note with it: recombinant PAD4, RFA probe fluorescence polarization; at 5 µM; stronger effect = higher value. A digest of the protocol:
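Material: recombinant human PAD4 enzyme / Input: PAD4 at 2 µM in dispensed buffer, before additions / Medium: HEPES buffer pH 7.6 with 10 mM CaCl2 and TCEP / Incubation: 30-min PAD4–compound preincubation (25 °C), then 5-h probe labeling (37 °C) / Detection: fluorescence polarization, 598 nm emission after 525 nm excitation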
On the technique in general: Fluorescence polarisation rises when a labelled molecule tumbles more slowly, as on binding a larger partner.
As a reminder, the inhibition is how much of the control response was suppressed. In the case of `O=Cc1cn(Cc2ccc(F)cc2)c2ccccc12`, the inhibition was 0.18%.

On to `C[C@H]1CCCC(=O)CCC/C=C/c2cc(O)cc(O)c2C(=O)O1`, for which the inhibition was 0.58%.

With `O=C1C(=O)c2ccccc2-c2ccccc21`, the inhibition was 94.3% (active).

Consider `CC1CCC[C@H](O)CCCCCc2cc(O)cc(O)c2C(=O)O1` (stereo not given in full), for which the inhibition is 2.98%.

In the case of `COc1ccc(Cc2nccc3cc(OC)c(OC)cc23)cc1OC`, the inhibition was 74.4% (active).

In the case of `CN1C2CCC1CC(OC(=O)CCN1CCCC1)C2` (stereo not given), the inhibition was 0.67%.

Take `C[C@]12CCC(=O)C=C1CC[C@@H]1[C@@H]2C(=O)C[C@]2(C)C(=O)CC[C@@H]12`: the inhibition is 3.91%.

Consider `O=C1C=Cc2ccccc2C1=O`, for which the inhibition was 6.7%.

As for `CC(C)[C@@]1(NC(=O)[C@@H]2C[C@@H]3c4cccc5[nH]cc(c45)C[C@H]3N(C)C2)O[C@@]2(O)[C@@H]3CCCN3C(=O)[C@H](Cc3ccccc3)N2C1=O`, the inhibition was 4.69%.

Turning to `C[C@H]1CC[C@@]2(C)[C@@H](CC[C@@H]3[C@@H]2CC[C@]2(C)[C@@H](O)CC[C@@H]32)C1`, the inhibition was 5.74%.
